One assay addresses BRCA1 (BRCT)2 (Homo sapiens, UniProt P38398). Description: isothermal titration calorimetry with TR-. Type of assay: binding. Conditions: ITC. A general note: In ITC the heat of successive injections is recorded.
Assay [1] has as its system phospho-CtIP and BRCA1 (BRCT)2. Kind of assay: pull down-western of phospho-CtIP-myc from cell lysates with BRCA1. Type of assay: binding. Conditions: synthesized peptide, increasing concentrations.
Assay [2] concerns the target BRCA1 (BRCT)2 (thioredoxin-(BRCT)2 fusion) (Homo sapiens, UniProt P38398). Kind of assay: competition fluorescence polarization assay against FAM-β-A-pSPTF-NH2. Type of assay: binding. Put shortly:
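Competition fluorescence polarization: 20 nM FAM-β-A-pSPTF tracer plus 2.7 μM thioredoxin-(BRCT)2 fusion, titrated with variable concentrations of test peptide. IC50 obtained by fitting a four-parameter logistic equation.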

Assay [3] concerns the target BACH1-derived tetrapeptide (Homo sapiens) (UniProt Q9BX63). The note with it: cited from earlier work.
A further assay concerns GST-BRCA1 (BRCT)2 S1655A. Kind of assay: fluorescence polarization binding to GST-BRCA1. Set-up: species or system human. The note with it: FP; fluorescent peptides FAM-β-Ala-8.6 or FITC-BACH1 peptide. Summed up: (§1)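 Direct fluorescence polarization of GST-BRCA1 (BRCT)2 point mutants and wild type, using either the labelled BACH1 phosphopeptide (FITC-[…]-NH2) or FAM-β-Ala-labelled test peptide as probe. KD for each mutant was determined by FP, then normalized to the wild-type GST-(BRCT)2 KD.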

The next assay concerns GST-BRCA1 (BRCT)2 K1702M. Kind of assay: fluorescence polarization binding to GST-BRCA1. Conditions: FP; FITC-BACH1 peptide. Also on record: species or system human. Summed up:
as §1
In general terms: Polarisation of emitted light reports the rotation of a fluorescent probe.

Another assay has as its system GST-BRCA1 (BRCT)2 E1698A. Description: fluorescence polarization binding to GST-BRCA1. Also on record: species or system human. Conditions: FP; FITC-BACH1 peptide. Put shortly:
as §1

The subject of the next assay is GST-BRCA1 (BRCT)2 N1774A. Kind of assay: fluorescence polarization binding to GST-BRCA1. Also on record: species or system human. The note with it: FP; FITC-BACH1 peptide. Put shortly:
as §1

For assay [4], the target named is thioredoxin-(BRCT)2 fusion (human) (UniProt P38398). Description: ITC.
For assay [5] the target is unchanged. Description: fluorescence polarisation.
The target of assay [6] is GST-BRCA1 (BRCT)2 K1702M (human) (UniProt P38398). Kind of assay: fluorescence polarisation.

Where a SMILES comes first, the peptide text is derived from it. Where no end group is shown, it is not given here. [ ]: non-standard residue; d: D form. Phe(4-F) = N[C@@H](Cc1ccc(F)cc1)C(=O)O; pS = N[C@@H](COP(=O)(O)O)C(=O)O; βAla = NCCC(=O)O

Sequence of BACH1-derived tetrapeptide (Homo sapiens) (Q9BX63 whole entry, looked up, tested part not stated): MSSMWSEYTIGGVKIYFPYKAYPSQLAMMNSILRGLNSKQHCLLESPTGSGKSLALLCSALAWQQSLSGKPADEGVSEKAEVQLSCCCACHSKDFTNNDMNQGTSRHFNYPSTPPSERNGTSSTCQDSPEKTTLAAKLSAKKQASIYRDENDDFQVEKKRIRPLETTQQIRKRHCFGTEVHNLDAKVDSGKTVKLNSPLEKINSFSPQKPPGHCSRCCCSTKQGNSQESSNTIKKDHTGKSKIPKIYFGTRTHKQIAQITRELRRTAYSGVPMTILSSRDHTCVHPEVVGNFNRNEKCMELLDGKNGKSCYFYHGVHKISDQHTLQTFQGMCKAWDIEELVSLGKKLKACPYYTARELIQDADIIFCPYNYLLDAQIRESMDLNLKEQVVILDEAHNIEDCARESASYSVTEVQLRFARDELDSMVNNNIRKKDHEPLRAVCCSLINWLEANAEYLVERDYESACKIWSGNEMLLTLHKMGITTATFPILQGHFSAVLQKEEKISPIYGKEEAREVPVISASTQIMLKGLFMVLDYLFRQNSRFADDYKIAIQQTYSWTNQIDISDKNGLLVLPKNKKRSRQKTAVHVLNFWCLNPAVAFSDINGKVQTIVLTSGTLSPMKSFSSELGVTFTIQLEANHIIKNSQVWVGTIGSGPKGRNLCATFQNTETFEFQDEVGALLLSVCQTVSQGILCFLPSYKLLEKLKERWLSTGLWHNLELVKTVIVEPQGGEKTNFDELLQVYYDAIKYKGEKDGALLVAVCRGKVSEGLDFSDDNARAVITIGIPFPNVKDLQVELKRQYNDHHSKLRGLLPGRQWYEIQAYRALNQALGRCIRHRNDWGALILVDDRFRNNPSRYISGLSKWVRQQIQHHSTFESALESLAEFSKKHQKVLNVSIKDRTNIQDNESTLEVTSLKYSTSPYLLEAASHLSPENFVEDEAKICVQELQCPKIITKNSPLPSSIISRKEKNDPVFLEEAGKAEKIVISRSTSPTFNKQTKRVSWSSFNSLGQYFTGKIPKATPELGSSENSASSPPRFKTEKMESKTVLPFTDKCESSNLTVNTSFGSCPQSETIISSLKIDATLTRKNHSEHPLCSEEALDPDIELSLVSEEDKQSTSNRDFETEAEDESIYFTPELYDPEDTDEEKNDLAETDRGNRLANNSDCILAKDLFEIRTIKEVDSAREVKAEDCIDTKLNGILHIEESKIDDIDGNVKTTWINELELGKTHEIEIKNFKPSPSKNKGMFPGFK

For “8.6 Nat: peptide 8.6 with the two 4FPhe substituted with Phe (MCTIDFDEYRFRKT)”, the “binding after substitution of the two 4FPhe with Phe” value in the assay with BRCA1 (BRCT)2 is recorded as “did not significantly abrogate binding”. In assay [1], the “blocking of binding of phospho-CtIP and BRCA1 in cell lysates” value was “able to block the binding”.
On to “8.6E8pS: mutant of peptide 8.6 containing the Glu to pSer mutation (MCTID[Phe(4-F)]D[pS]YR[Phe(4-F)]RKT)”, for which the “fold lower KD than peptide 8.6” value with BRCA1 (BRCT)2 (25 °C, pH 7.4, TR-(BRCT)2 20 uM, peptide 214 μM) turned out to be 10 fold.
On to `CC[C@H](C)[C@H](NC(=O)[C@H](Cc1ccc(F)cc1)NC(=O)[C@H](CC(=O)O)NC(=O)[C@H](CC(N)=O)NC(=O)[C@H](CS)NC(=O)[C@H](CCSC)NC(C)=O)C(=O)N[C@@H](Cc1ccc(F)cc1)C(=O)N[C@@H](CCCNC(=N)N)C(=O)N[C@@H](CCCNC(=N)N)C(=O)N[C@@H](CO)C(=O)N[C@H](C(=O)N[C@@H](Cc1ccc(F)cc1)C(=O)N[C@@H](CCCNC(=N)N)C(=O)N[C@@H](C)C(N)=O)[C@@H](C)O` [8.1] (Ac-MCND[Phe(4-F)]I[Phe(4-F)]RRST[Phe(4-F)]RA-NH2), for which the IC50 in assay [2] was 24 ± 2 µM.
The molecule `CC[C@H](C)[C@H](NC(=O)[C@H](Cc1ccc(F)cc1)NC(=O)[C@H](CC(=O)O)NC(=O)[C@H](CO)NC(=O)[C@H](CS)NC(=O)[C@H](CCSC)NC(C)=O)C(=O)N[C@@H](Cc1ccc(F)cc1)C(=O)N[C@@H](CO)C(=O)N[C@@H](CCCNC(=N)N)C(=O)N[C@@H](CCCNC(=N)N)C(=O)N[C@H](C(=O)N[C@@H](Cc1ccc(O)cc1)C(=O)N[C@H](C(=O)N[C@@H](Cc1ccc(F)cc1)C(N)=O)[C@@H](C)O)[C@@H](C)O` [8.2] (Ac-MCSD[Phe(4-F)]I[Phe(4-F)]SRRTYT[Phe(4-F)]-NH2) had an IC50 in assay [2] of 49 ± 5 µM.
In assay [2], `CSCC[C@H](NC(C)=O)C(=O)N[C@@H](CS)C(=O)N[C@@H](Cc1ccc(O)cc1)C(=O)N[C@@H](CC(=O)O)C(=O)N[C@@H](Cc1ccc(F)cc1)C(=O)N[C@@H](CC(=O)O)C(=O)N[C@H](C(=O)N[C@H](C(=O)N[C@@H](CC(N)=O)C(=O)N[C@@H](CC(=O)O)C(=O)N[C@@H](Cc1c[nH]cn1)C(=O)N[C@H](C(=O)N[C@@H](Cc1ccc(F)cc1)C(N)=O)[C@@H](C)O)[C@@H](C)O)[C@@H](C)O` [8.5] (HELM PEPTIDE1{[ac].M.C.Y.D.[O=C([C@H](Cc1ccc(F)cc1)N[*:1])[*:2]].D.T.T.N.D.H.T.[O=C([C@H](Cc1ccc(F)cc1)N[*:1])[*:2]].[am]}$$$$V2.0) had an IC50 of 26 ± 2 µM. Compared with the last molecule, the IC50 is about 1.9-fold lower.
In the case of BRCA1 BRCT2 (from UniProt P38398), in [3], the equilibrium dissociation constant (Kd) is 0.19 µM.
For FITC-SRSTpSTPFNK-NH2 [pSer peptide], the “binding to S1655A mutant versus wild type” value in the assay on GST-BRCA1 (BRCT)2 S1655A is reported as “completely abolished recognition”. Further, the “binding to K1702M mutant versus wild type” value with GST-BRCA1 (BRCT)2 K1702M is given as “completely abolished recognition”. The “change in affinity, E1698A versus wild type” value with GST-BRCA1 (BRCT)2 E1698A is given as “no significant change in affinity”. In addition, the “change in affinity, N1774A versus wild type” value in the assay on GST-BRCA1 (BRCT)2 N1774A is “no significant change in affinity”.
For the molecule “Y9A: Tyr to Ala mutant of peptide 8.6 (MCTID[Phe(4-F)]DEAR[Phe(4-F)]RKT)”, the “competitive binding of alanine mutant relative to wild-type 8.6” value in [2] (competition FP, TR-BRCA1 (BRCT)2 2.5 μM, FAM-β-Ala-pSPTF-NH2 20 nM) is “competed more effectively for binding than the wild-type 8.6”.
For the molecule MCTID[Phe(4-F)]D[pS]YR[Phe(4-F)]RKT [peptide 8.6E8pS], in assay [4], the fold lower KD than peptide 8.6 is 10 fold.

B1: peptide 8.6 (peptide)
peptide: MCTIDFDEYRFRKT
HELM: PEPTIDE1{[ac].M.C.T.I.D.[O=C([C@H](Cc1ccc(F)cc1)N[*:1])[*:2]].D.E.Y.R.[O=C([C@H](Cc1ccc(F)cc1)N[*:1])[*:2]].R.K.T.[am]}$$$$V2.0
SMILES: CC[C@H](C)[C@H](NC(=O)[C@@H](NC(=O)[C@H](CS)NC(=O)[C@H](CCSC)NC(C)=O)[C@@H](C)O)C(=O)N[C@@H](CC(=O)O)C(=O)N[C@@H](Cc1ccc(F)cc1)C(=O)N[C@@H](CC(=O)O)C(=O)N[C@@H](CCC(=O)O)C(=O)N[C@@H](Cc1ccc(O)cc1)C(=O)N[C@@H](CCCNC(=N)N)C(=O)N[C@@H](Cc1ccc(F)cc1)C(=O)N[C@@H](CCCNC(=N)N)C(=O)N[C@@H](CCCCN)C(=O)N[C@H](C(N)=O)[C@@H](C)O
As for B1, the half-inhibitory concentration (IC50) in [5] was 10 µM. Also, in [4], the Kd was 3.7 µM and the dH (printed as a magnitude; the paper calls it negative) was 24.6 kcal/mol.
Take {FAM-βAla}-MCTIDFDEYRFRKT-NH2 [FAM-β-Ala-…-NH2]: the fold reduction in binding against wild-type GST-BRCA1 (BRCT)2 in [6] came out at 6 fold.

A word on the IC50: it is the concentration that gives 50% inhibition. As a reminder, the Kd is a measure of binding affinity in units of concentration.

Source of the values: PMC4433557 (ACS chemical biology, 2015).
